Out of some 360,000 compounds screened, about 1,400 (0.39%) were called active. This is one part of a sample in which actives are shown more often than they occur. Values without a mark were called inactive.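 Rule for the calls: active = pattern-corrected inhibition above about 35%, with an unprinted fluorescence ratio check between 0.5 and 1.5 (limit read from the data, passing the limit was not always enough); inactive = the rest.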
Molecular target: COP9 signalosome complex subunit 5 (Homo sapiens) (UniProt Q92905)
Experiment: CSN5 deneddylase inhibitors on cullin-RING ligase – biochemical, fluorescence polarization, uHTS, primary screen (AID 651999);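 note: 0% = enzyme with substrate and 100% = substrate without enzyme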
Conditions: Purified CSN, SCF-Nedd8-OG deneddylation, at 12.5 µM, hits give high values
How it was run: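 Detection – fluorescence polarization · System – HEK293T-derived human Csn5 enzyme · Controls – substrate-only high control, full reaction low control · Timing – 90 min, room temperature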

COP9 signalosome complex subunit 5 (Homo sapiens), sequence (Q92905 whole entry, looked up, one chain of several): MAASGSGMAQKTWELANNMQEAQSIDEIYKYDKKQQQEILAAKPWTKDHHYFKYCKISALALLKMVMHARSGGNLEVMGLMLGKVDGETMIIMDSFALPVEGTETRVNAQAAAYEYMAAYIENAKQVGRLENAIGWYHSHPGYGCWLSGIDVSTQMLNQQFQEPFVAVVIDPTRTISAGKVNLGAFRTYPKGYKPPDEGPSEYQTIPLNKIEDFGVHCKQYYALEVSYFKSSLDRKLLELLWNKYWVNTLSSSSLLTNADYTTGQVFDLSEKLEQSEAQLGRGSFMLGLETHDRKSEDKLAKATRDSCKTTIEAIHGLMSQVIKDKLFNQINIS

SMILES	inhibition
COc1ccccc1N=Nc1c(O)[nH]c(=S)[nH]c1=O	64.6% (active)
COc1ccc(N2C(=O)/C(=C/c3ccco3)C(=O)NC2=S)cc1	39.6% (active)
O=C1CC(=O)N(Cc2ccccc2)C(=O)N1CCCCCCN1C(=O)CC(=O)N(Cc2ccccc2)C1=O	81.1% (active)
C=CC12CN(C)[C@@H]3C4CO[C@H](C[C@H]41)[C@]1(C(=O)Nc4ccccc41)[C@@H]32 (stereo not given in full)	6.32%
CC(=O)Nc1ccccc1C(=O)OCC(=O)c1cccc2ccccc12	-2.94%
COC(=O)C1=C(c2cc3ccccc3s2)C[C@@H]2CC[C@H]1N2C(=O)NC(C)C	4.07%
COc1ccc(NC(=O)N2Cc3ccccc3-n3nncc3C2)cc1	1.89%
O=C(CN1CCCC1=O)NCCc1ccccc1	-4.34%
Cn1c(O)c(C=NCCN2CCNCC2)c(=O)n(C)c1=O	2.48%
O=C1N=c2ccccc2=C/C1=C\c1c(O)[nH]c(=S)[nH]c1=O	3.94%
Cc1cccc(-n2c(O)c(/C=N/N3CCOCC3)c(=O)[nH]c2=S)c1	-0.17%
CCOCCc1c(O)[nH]c(=S)[nH]c1=O	-1.36%
CCN1CCN(c2nc3c(c(=O)[nH]2)CCC3)CC1	2.3%
CCNc1nc2[nH]c(=O)c3c(c2s1)OC(N)=C(C#N)C3c1cccs1 (stereo not given)	7.11%
CC(C)(C)c1ccc(CN2C(=O)CN=C(c3ccccc3)c3ccccc32)cc1	-0.66%

Reference: PubChem BioAssay AID651999 (Sanford-Burnham Center for Chemical Genomics, 2013)
